Reference: ChEMBL document CHEMBL4316642, “Discovery of 1,4-Naphthoquinones as a New Class of Antiproliferative Agents Targeting GPR55” (ACS Med Chem Lett, 2019)
Active and inactive are the calls of the source. No cut-off for these calls is given here.

Assays:
Assay type in all cases: cell-based
MCF-10A = assay: Cytotoxicity in human MCF10A cells assessed as reduction in cell viability incubated for 24 hrs by MTT assay
Method in brief: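 EC50 from MTT viability after 24 h exposure; values in micromolar, mean of triplicate (n = 3) determinations. MCF10A described as […]; MDA-MB-231 noted as GPR55-overexpressing.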

[1] = Cytotoxicity in human PBMC assessed as cell viability at 100 uM incubated for 24 to 48 hrs hrs by trypan blue dye exclusion assay; conditions: PBMC (peripheral blood mononuclear cells), read-out: Activity
Method in brief: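 Peripheral blood mononuclear cells exposed at 100 μM for 24 or 48 h; viability scored by trypan blue dye exclusion, reported as percent viable cells.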

[2] = biological target: G-protein coupled receptor 55 (Homo sapiens) (UniProt Q9Y2T6); assay: Inverse agonist activity at GPR55 in human MDA-MB-231 cells assessed as reduction in cell viability at 5 uM incubated for 24 hrs by MTT assay
Chain of G-protein coupled receptor 55 (Homo sapiens) (Q9Y2T6 whole entry): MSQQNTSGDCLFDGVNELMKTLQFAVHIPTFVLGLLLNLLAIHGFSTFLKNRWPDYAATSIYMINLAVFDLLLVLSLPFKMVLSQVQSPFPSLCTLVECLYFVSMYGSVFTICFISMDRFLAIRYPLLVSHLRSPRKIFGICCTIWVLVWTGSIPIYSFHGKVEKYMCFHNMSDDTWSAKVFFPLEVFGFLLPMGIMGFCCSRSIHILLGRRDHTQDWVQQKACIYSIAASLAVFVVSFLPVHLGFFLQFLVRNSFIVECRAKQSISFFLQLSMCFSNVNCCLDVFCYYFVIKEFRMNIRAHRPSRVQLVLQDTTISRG

[3] = biological target: G-protein coupled receptor 55 (Homo sapiens) (UniProt Q9Y2T6); assay: Inverse agonist activity at GPR55 in human MDA-MB-468 cells assessed as reduction in cell viability at 5 uM incubated for 24 hrs by MTT assay
[4] = biological target: G-protein coupled receptor 55 (Homo sapiens) (UniProt Q9Y2T6); assay: Inverse agonist activity at GPR55 in human MCF7 cells assessed as reduction in cell viability at 5 uM incubated for 24 hrs by MTT assay
[5] = biological target: G-protein coupled receptor 55 (Homo sapiens) (UniProt Q9Y2T6); assay: Inverse agonist activity at GPR55 in human T47D cells assessed as reduction in cell viability at 5 uM incubated for 24 hrs by MTT assay
[6] = biological target: G-protein coupled receptor 55 (Homo sapiens) (UniProt Q9Y2T6); assay: Inverse agonist activity at GPR55 in human MDA-MB-231 cells assessed as reduction in cell viability at 5 uM treated 30 mins after 10 uM GPR55 selective antagonist CID16020046 treatment followed by incubation for 24 hrs by MTT assay
Method in brief: (§1)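 Cells pretreated with GPR55 antagonist CID16020046 for 30 min before test compound addition; proliferation compared against DMSO-treated cells.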

[7] = biological target: G-protein coupled receptor 55 (Homo sapiens) (UniProt Q9Y2T6); assay: Inverse agonist activity at GPR55 in human MDA-MB-468 cells assessed as reduction in cell viability at 5 uM treated 30 mins after 10 uM GPR55 selective antagonist CID16020046 treatment followed by incubation for 24 hrs by MTT assay; method in brief: as §1
[8] = biological target: G-protein coupled receptor 55 (Homo sapiens) (UniProt Q9Y2T6); assay: Inverse agonist activity at GPR55 in human MCF7 cells assessed as reduction in cell viability at 5 uM treated 30 mins after 10 uM GPR55 selective antagonist CID16020046 treatment followed by incubation for 24 hrs by MTT assay; method in brief: as §1
[9] = biological target: G-protein coupled receptor 55 (Homo sapiens) (UniProt Q9Y2T6); assay: Inverse agonist activity at GPR55 in human T47D cells assessed as reduction in cell viability at 5 uM treated 30 mins after 10 uM GPR55 selective antagonist CID16020046 treatment followed by incubation for 24 hrs by MTT assay

Row | SMILES | EC50 (MCF-10A) [µM] | viability at 100 µM [1] [%] | Activity [2] | Activity [3] | Activity [4] | Activity [5] | Activity [6] | Activity [7] | Activity [8] | Activity [9]
1 | O=C1C(Cl)=C(N2CCOCC2)C(=O)c2c(O)ccc(O)c21 | 3.7 | 70 | Active | Active | Active | inactive | inactive | inactive | inactive | inactive
2 | O=C1C(Cl)=C(N2CCCCC2)C(=O)c2c(O)ccc(O)c21 | 2.5 | 65 | – | – | – | – | – | – | – | –
